Screening results (PubChem)
MrgX1 agonist: human MrgX1 receptor agonism, primary screen; Q96LB2; MrgX1-HEK293 cells, Fluo-4 calcium fluorescence, agonist mode; stronger effect = higher value; B-score at 10 µM; 0.44% of 310,000 active; AID 588627;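 active means calcium response B-score plate-corrected fluorescence ratio at least 3 library SD, with starting fluorescence B-score inside 5 SD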
Target sequence (Q96LB2 whole entry, looked up): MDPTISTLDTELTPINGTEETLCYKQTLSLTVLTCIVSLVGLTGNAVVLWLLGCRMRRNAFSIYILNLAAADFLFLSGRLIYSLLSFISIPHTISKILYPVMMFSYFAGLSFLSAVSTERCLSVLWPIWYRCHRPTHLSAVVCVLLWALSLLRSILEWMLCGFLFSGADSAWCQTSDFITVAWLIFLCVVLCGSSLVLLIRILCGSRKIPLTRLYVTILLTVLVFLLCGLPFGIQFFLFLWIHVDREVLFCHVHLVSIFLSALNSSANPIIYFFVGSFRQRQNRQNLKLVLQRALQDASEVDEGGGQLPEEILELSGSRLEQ
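Assay system: stable human MrgX1 HEK293 cell line. Quantity: 15,000 cells per well. Schedule: cells plated overnight, dye loaded 0.5 h 37 °C, 0.5 h room temperature. Detection: Fluo-4 NW calcium-flux fluorescence, kinetic read. Read-out basis: peak-minus-minimum fluorescence over baseline, converted to B scores. Control set: positive and negative control wells on each plate.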
MrgX1 antag: antagonists of human MrgX1 receptor | Q96LB2 | MRGX1-HEK293 calcium flux, Fluo-4, BAM8-22 antagonism; stronger effect = lower value | B-score at 10 µM | 1.3% of 310,000 active;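 active means calcium-response B-score plate-corrected more than 3 library SD below zero, starting fluorescence within 5 deviations, no agonist response on first addition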;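 further: peak minus trough fluorescence over baseline after final BAM8-22 challenge near maximal dose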
RGS4 pot: RGS4 potentiation or activation | HEK293 M3R/inducible RGS4, carbachol calcium flux Fluo4; stronger effect = lower value | 0.92% of 310,000 active | B-score at 10 µM;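 active means B-score of the integrated calcium signal more than 4 SD below the library mean, with starting fluorescence not abnormally high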;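 further: negative B-score means reduced calcium response which marks RGS4 activation or potentiation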
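Test system: HEK293 cells with stable M3R and inducible RGS4; also added: carbachol at ECmax as muscarinic agonist stimulus; schedule: dye loading 30 min 37 °C, buffer rest 30 min RT; technique: kinetic calcium fluorescence imaging with Fluo4-AM dye, 2 µM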
RGS4 inh: human RGS4 inhibition. P49798. HEK293 M3R/RGS4 inducible, Fluo-4 calcium flux; stronger effect = higher value; triggered by carbachol at its EC20. B-score at 10 µM. 0.45% of 310,000 active;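 active means B-score, a plate-corrected calcium signal, over three deviations above library mean, with baseline fluorescence within five deviations of library mean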;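 further: RGS4 expression induced by doxycycline in cells with stable M3 receptor; B-score is computed from the integrated fluorescence ratio over baseline after carbachol; higher B-score means a larger calcium signal and so more RGS4 inhibition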
Target sequence (P49798 whole entry, looked up): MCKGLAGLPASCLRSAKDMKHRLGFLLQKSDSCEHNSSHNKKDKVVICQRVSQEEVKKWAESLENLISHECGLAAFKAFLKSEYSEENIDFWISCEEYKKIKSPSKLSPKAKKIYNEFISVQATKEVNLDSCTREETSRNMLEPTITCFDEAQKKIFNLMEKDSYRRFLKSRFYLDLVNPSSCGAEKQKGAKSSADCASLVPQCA
MrgX1 allo act: human MrgX1 positive allosteric modulation, primary screen | Q96LB2 | MrgX1-HEK293, Fluo-4 calcium flux, FDSS; stronger effect = higher value | B-score at 10 µM | 0.63% of 310,000 active;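 active means plate-corrected calcium response at least 3 library SD above typical, normal starting fluorescence, not activating the receptor alone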;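 further: compound read alongside a low EC10 to EC30 dose of BAM8-22 agonist; peak minus trough fluorescence over baseline measured at the second addition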
MrgX1 ag confirm: confirmation of human MrgX1 receptor agonists | MrgX1-HEK293, Fluo-4 calcium fluorescence, FDSS | shares compounds with MrgX1 agonist | 78% of 600 active | activation, % at 10 µM;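 active means calcium signal rise, corrected for plate position, at least 3 library SD high, with starting brightness within 5 such deviations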
HEK293 Ca flux: counter-screen for MrgX1 antagonists: effect in parental HEK293 cells | shares compounds with MrgX1 antag | Fluo-4 calcium fluorescence, FDSS | fluorescence ratio F(max-min)/F0 at 10 µM | 2% of 4,000 active;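 active means duplicate-averaged calcium fluorescence ratio at least three times the standard deviation of buffer wells, a nonspecific response in parental cells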
HEK293 Ca counter: counter-screen for MrgX1 allosteric activators: effect in parental HEK293 cells. parental HEK293 calcium flux, Fluo-4 fluorescence ratio; stronger effect = higher value. fluorescence ratio F(max-min)/F0 at 10 µM. 0.4% of 4,000 active. shares compounds with MrgX1 antag;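 active means calcium fluorescence ratio, averaged over duplicates, at least 3 SD of the buffer-well ratio, meaning a nonspecific response in receptor-free cells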;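 further: untransfected parental HEK293 lacking MrgX1 used as counterscreen for MrgX1 allosteric activators; fluorescence change taken during the second addition on a kinetic imager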
HEK293 Ca cntr2: MrgX1 activator counter-screen hit in parental HEK293 cells | fluorescence ratio F(max-min)/F0 at 10 µM | Fluo-4 calcium fluorescence (FDSS); stronger effect = higher value | 8.7% of 4,000 active | shares compounds with MrgX1 antag;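 active means calcium fluorescence ratio at least three times the spread of buffer wells, meaning a non-specific response in parental cells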
Numbers without * were called inactive; i = inactive; . = no result shown. An excerpt weighted towards active compounds, which were near 3.5% of everything screened.

SMILES | MrgX1 agonist | MrgX1 antag | RGS4 pot | RGS4 inh | MrgX1 allo act | MrgX1 ag confirm | HEK293 Ca flux | HEK293 Ca counter | HEK293 Ca cntr2
Cc1ccc(Nc2nnc(-c3ccncc3)s2)c(Br)c1 | 49* | i | i | i | i | i | i | i | i
O=C(O)CN1C(=O)c2ccc(C(=O)c3ccccc3)cc2C1=O | i | i | i | i | i | . | . | . | .
CN1CCN(C(=O)c2ccccc2Nc2ccc(SC(F)F)cc2)CC1 | i | i | i | i | i | . | . | . | .
CCC(=O)N1CCc2cc(S(=O)(=O)N3CCN(c4cc(Cl)ccc4C)CC3)ccc21 | i | i | i | i | i | . | . | . | .
CC(C(=O)C12CC3CC(CC(C3)C1)C2)N1CCOCC1 (stereo not given) | i | i | i | i | i | . | . | . | .
Oc1c(C=NCc2ccc(F)cc2)[nH]c2ccc(Br)c(Cl)c12 | 27* | i | i | 5.7* | i | 332%* | i | i | 71*
NC1=NC2=C(CCCC2)C2(CCCCC2)S1 | 32* | i | i | i | i | 160%* | i | i | i
COc1ccc(-c2noc3c2-c2nc(-c4ccccc4)sc2CC3)cc1 | i | i | i | i | i | . | . | . | .
CCCN(CC1CCCO1)C(=O)CCc1nnc(-c2cc(C)on2)o1 (stereo not given) | i | i | i | i | i | . | . | . | .
CCOC(=O)c1ccc(NC(=S)NCCc2ccc(OC)c(OC)c2)cc1 | 36* | i | i | i | i | i | i | i | i
Cc1ccc(-c2[nH]c(-c3ccccc3)nc2SCC(=O)NCC2CCCO2)cc1 (stereo not given) | 34* | i | i | i | i | 239%* | i | i | 49*
CCCc1ncc(CN2CCCC(C(=O)Nc3ccc(-c4cccc(OC)c4)cc3)C2)cn1 (stereo not given) | i | i | i | i | i | . | . | . | .
CC(=O)NCCC(=O)Nc1sc2c(c1-c1nc3ccccc3[nH]1)CCCC2 | i | i | i | i | i | . | . | . | .
COc1ccc(OC)c(S(=O)(=O)N2CCC(c3nc4ccccc4[nH]3)CC2)c1 | i | i | i | i | i | . | . | . | .
COc1ccccc1CNc1ncccn1 | i | i | i | i | i | . | . | . | .
CC(Oc1ccccc1)C(=O)Nc1nnc(S(=O)(=O)N(C)c2ccccc2)s1 (stereo not given) | 29* | i | i | i | i | 95%* | i | i | 46*
CCN1CCCC1CNC(=O)c1cc(COc2ccc(C)c(C)c2)on1 (stereo not given) | i | i | i | i | i | . | . | . | .
CN(C(=O)CSc1nnc(N)s1)C1CCCCC1 | i | i | i | i | i | . | . | . | .
CC1(C)CC1C(=O)Nc1ccc([N+](=O)[O-])cc1Br (stereo not given) | i | i | i | i | i | . | . | . | .
C/C(=N\NC(=O)c1cc2ccccc2cc1O)c1ccccn1 | 68* | i | i | i | i | 458%* | i | i | 109*
Cc1ccc(S(=O)(=O)N2CCCC(C(=O)Nc3ccc(C(=O)O)cc3)C2)cc1Cl (stereo not given) | i | i | i | i | i | . | . | . | .
Cc1ccc(OCC(=O)Nc2cccc(-c3nnc(-c4ccccc4)o3)c2)c(C)c1 | i | i | i | i | i | . | . | . | .
COc1ccc(C(=O)C2CCCN(C(=O)c3cccnc3SC)C2)c(C)c1 (stereo not given) | i | i | i | i | i | . | . | . | .
Cn1c(=O)c(C(=O)CN2CCN(S(=O)(=O)c3ccccc3)CC2)c(N)n(Cc2ccccc2)c1=O | 38* | i | i | i | i | 171%* | i | i | 46*
Cc1ccc(/C=C/C(=O)O)cc1S(=O)(=O)N1CCc2ccccc21 | i | i | i | i | i | . | . | . | .
SMILES | MrgX1 agonist | MrgX1 antag | RGS4 pot | RGS4 inh | MrgX1 allo act | MrgX1 ag confirm | HEK293 Ca flux | HEK293 Ca counter | HEK293 Ca cntr2
O=C(Nc1nnc(-c2ccccn2)o1)c1cccc(Br)c1 | 29* | i | i | i | i | 111%* | i | i | i
Cc1ccc(C(=O)NC(=S)NNC(=O)c2ccccc2)cc1 | 78* | i | i | i | i | 492%* | i | i | 100*
Cc1ccc(C(=O)NC(=S)NNC(=O)c2ccccc2[N+](=O)[O-])cc1 | 77* | i | i | i | i | 413%* | i | i | 78*
O=C(Nc1ccc2oc(-c3ccccc3Cl)nc2c1)c1ncn[nH]1 | 55* | i | i | i | i | i | i | i | i
N#CC1(Nc2ccccc2)C(=O)Nc2ccccc21 (stereo not given) | 37* | i | i | i | i | 137%* | i | i | i
Clc1ccc2[nH]c3c(N4CCC5(CC4)OCCO5)ncnc3c2c1 | 42* | i | i | i | i | 238%* | i | i | 50*
Cc1ccc(NC(=O)c2cccc(NC3=NC4CS(=O)(=O)CC4S3)c2)cc1 (stereo not given) | i | i | i | i | i | . | . | . | .
CCOc1cc(/C=C/C(=O)c2ccc(OC)c(CN3CCOCC3)c2)cc(Br)c1O | 143* | i | i | i | i | 675%* | i | i | 131*
CCc1[nH]nc2c1C(c1ccc(Br)s1)C(C#N)=C(N)O2 (stereo not given) | 48* | i | . | . | i | 146%* | i | i | i
CSc1ncccc1C(=O)NCCc1ccc(S(N)(=O)=O)cc1 | 33* | i | i | i | i | i | i | i | i
Cc1ccc(C(=O)NNC(=S)NC(=O)c2ccc(Cl)cc2Cl)cc1 | 131* | i | i | i | i | 585%* | i | i | 116*
FC(F)(F)c1nc(-c2ccncc2)ncc1-c1nnnn1-c1ccccc1 | i | i | i | i | i | . | . | . | .
Cc1cc(C)nc(/N=C(\N)Nc2ccc(-c3ccccc3)cc2)n1 | 74* | i | -7.1* | i | i | 300%* | i | i | i
Nc1cc(=O)[nH]c(SCC(=O)Nc2cccc(Cl)c2)n1 | i | i | i | i | i | . | . | . | .
O=C(NNC(=S)NC(=O)c1ccccc1[N+](=O)[O-])c1ccc(Cl)cc1Cl | 71* | i | i | i | i | 218%* | i | i | i
NC(=Nc1ccc(Br)cc1)c1ccccc1 | 78* | i | i | i | i | 289%* | i | i | 48*
